Assay results taken from ChEMBL document CHEMBL2093137, “WHO-TDR NTD Screening”.
Converted amounts (≈) assume the structure as drawn.

Columns and labels:
[1] = tested on: Trypanosoma brucei brucei; test: WHO-TDR: Human African Trypanosomiasis (HAT); format: functional, organism-based; conditions: Squib-427
Method in brief: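 Antiparasitic potency is reported as IC50. The screen covered 10,000 compounds from a diverse Life Chemicals library, filtered for drug-likeness and reactive groups, tested on whole bloodstream-form Trypanosoma brucei of the Squib 427 strain.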

Schistosoma mansoni = test: WHO-TDR: Schistosomiasis; format: functional; design: concentration or dose not given beside the values
Method in brief: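 In this whole-organism assay, larval and/or adult worms of Schistosoma mansoni (Puerto Rican strain) were exposed to compounds from a diverse Life Chemicals library of 10,000 members. A reference drug served as positive control. Activity is stated as percent inhibition and IC50.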

Plasmodium falciparum K1 = test: WHO-TDR: Malaria; format: functional, organism-based, Homo sapiens; conditions: Erythrocyte
Method in brief: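 Antiplasmodial potency, expressed as IC50, was measured in a whole-organism assay on intra-erythrocytic Plasmodium falciparum K1 in human red blood cells. The screened library held 10,000 diverse compounds from Life Chemicals.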

Onchocerca ochengi [2] = test: (§1) WHO-TDR: Onchocerciasis; format: functional; design: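 at 12.5 µM on microfilariae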
Method in brief: (§2)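 Microfilariae of Onchocerca ochengi or Onchocerca lienalis, animal pathogens standing in for the human parasite, were exposed to compounds in a whole-organism screen. The compounds came from a 10,000-compound diverse Life Chemicals library filtered for drug-likeness and reactive groups. Results are expressed as percent inhibition and IC50.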

[3] = WHO-TDR: Cytotoxicity; format: toxicity, cell-based; conditions: human, MRC5 cells
Onchocerca ochengi [4] = test: as §1; format: functional; design: concentration or dose not given beside the values; method in brief: as §2; remark: listed apart in the source
Leishmania infantum = test: WHO-TDR: Leishmaniasis; format: functional, organism-based, Mus musculus; conditions: Macrophage
Method in brief: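 Antiparasitic potency, reported as IC50, was measured against intracellular Leishmania infantum amastigotes. The parasite strain was MHOM/MA(BE)/67, and murine peritoneal macrophages served as host cells for the screen of a 10,000-compound diverse library from Life Chemicals.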

Trypanosoma cruzi = test: WHO-TDR: Chagas disease; format: functional, organism-based, Homo sapiens; conditions: MRC5
Method in brief: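 Intracellular amastigotes of the Trypanosoma cruzi Tulahuen CL2 beta-galactosidase strain, grown in MRC-5SV2 human lung fibroblast host cells, were tested in a whole-organism screen. The compounds came from a 10,000-member diverse Life Chemicals library that had been filtered for drug-likeness and reactive groups. Previously published standard procedures were followed, with a reference drug as positive control, and potency is reported as IC50.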

Row | IC50 [1] | IC50 (Plasmodium falciparum K1) | IC50 (Leishmania infantum) | Compound | % Inhibition (Schistosoma mansoni) | % Inhibition (Onchocerca ochengi [2]) | IC50 [3] | % Inhibition (Onchocerca ochengi [4]) | IC50 (Trypanosoma cruzi)
1 | > 13.2 µg/mL | > 13.2 µg/mL | > 13.2 µg/mL | CC1Cc2ccccc2N1C(=O)Cc1csc(SCC(=O)Nc2ccc(F)cc2)n1 (stereo not drawn) | 0% | 100% | > 13.2 µg/mL | 0% | 4.42 µg/mL (≈ 10 µM)
2 | > 1.21 µg/mL | > 12.1 µg/mL | > 12.1 µg/mL | COc1cc(CSc2nc(CC(=O)NCc3ccco3)cs2)cc(OC)c1 | 0% | 100% | 7.55 µg/mL (≈ 18.7 µM) | 0% | 2.99 µg/mL (≈ 7.4 µM)
3 | 3.86 µg/mL (≈ 9.49 µM) | > 12.2 µg/mL | > 12.2 µg/mL | O=C(Cc1csc(SCc2ccc(Cl)cc2)n1)NCCC1=CCCCC1 | 0% | 100% | > 12.2 µg/mL | 0% | 3.58 µg/mL (≈ 8.8 µM)
4 | > 13.3 µg/mL | > 13.3 µg/mL | > 13.3 µg/mL | COc1ccc(CCNC(=O)Cc2csc(SCc3ccc(C)cc3)n2)cc1OC | 0% | 100% | > 13.3 µg/mL | 0% | 4.01 µg/mL (≈ 9.07 µM)
5 | 4.07 µg/mL (≈ 9.49 µM) | > 12.9 µg/mL | > 12.9 µg/mL | CSc1nc(NC(C)C)c2cnn(CCNC(=O)C34CC5CC(CC(C5)C3)C4)c2n1 | 0% | 100% | > 12.9 µg/mL | 0% | 4.17 µg/mL (≈ 9.73 µM)
6 | 4.13 µg/mL (≈ 9.49 µM) | > 13 µg/mL | > 13 µg/mL | CSc1nc(NC(C)C)c2cnn(CCNC(=O)COc3ccc(Cl)cc3)c2n1 | 0% | 100% | > 13 µg/mL | 0% | 4.18 µg/mL (≈ 9.62 µM)
7 | > 12.4 µg/mL | > 12.4 µg/mL | 1.84 µg/mL (≈ 4.46 µM) | O=C(NCCn1nc(-c2ccco2)ccc1=O)C1c2ccccc2Oc2ccccc21 | 0% | 0% | > 12.4 µg/mL | 0% | > 12.4 µg/mL
8 | > 13.4 µg/mL | > 13.4 µg/mL | 0.695 µg/mL (≈ 1.55 µM) | O=C(CN1CCC(C(=O)Nc2ccc(Oc3ccccc3)cc2)CC1)Nc1ccc(F)cc1 | 0% | 0% | > 13.4 µg/mL | 0% | > 13.4 µg/mL
9 | > 13 µg/mL | > 13 µg/mL | > 13 µg/mL | Cc1ccc(NC(=O)CN2CCC(C(=O)NCCc3c[nH]c4ccccc34)CC2)c(C)c1 | 0% | 100% | > 13 µg/mL | 0% | 4.92 µg/mL (≈ 11.4 µM)
10 | 4.1 µg/mL (≈ 9.6 µM) | 2.66 µg/mL (≈ 6.23 µM) | 4.15 µg/mL (≈ 9.71 µM) | COc1ccccc1N1CCN(c2nc(Nc3ccc(C)cc3)c3nccnc3n2)CC1 | 25% | 100% | 4.5 µg/mL (≈ 10.5 µM) | 0% | 3.44 µg/mL (≈ 8.05 µM)
11 | 3.66 µg/mL (≈ 10.8 µM) | > 10.2 µg/mL | > 10.2 µg/mL | CCC(CO)Nc1nc(Nc2ccc(C)c(C)c2)c2nccnc2n1 (stereo not drawn) | 0% | 100% | > 10.2 µg/mL | 0% | > 10.2 µg/mL
12 | > 12.7 µg/mL | > 12.7 µg/mL | 6.56 µg/mL (≈ 15.5 µM) | COc1ccc(N2CCN(C(=O)c3csc(NC(=O)c4ccccc4)n3)CC2)cc1 | 0% | 100% | > 12.7 µg/mL | 0% | > 12.7 µg/mL
13 | 3.72 µg/mL (≈ 10.6 µM) | > 10.5 µg/mL | > 10.5 µg/mL | NC(=O)c1csc(NC(=O)C2(c3ccc(Cl)cc3)CCCC2)n1 | 0% | 100% | > 10.5 µg/mL | 0% | > 10.5 µg/mL
14 | > 9.64 µg/mL | > 9.64 µg/mL | > 9.64 µg/mL | O=C(NC1CCCC1)c1csc(NC(=O)c2cccs2)n1 | 0% | 100% | > 9.64 µg/mL | 0% | > 9.64 µg/mL
15 | > 12.8 µg/mL | > 12.8 µg/mL | > 12.8 µg/mL | Cc1[nH]c2ccccc2c1S(=O)(=O)CCNC(=O)Nc1ccc(C(F)(F)F)cc1 | 0% | 100% | > 12.8 µg/mL | 0% | > 12.8 µg/mL
16 | > 14.1 µg/mL | > 14.1 µg/mL | > 14.1 µg/mL | Cc1c(S(=O)(=O)CCNC(=O)NC2CCCCC2)c2ccccc2n1Cc1ccc(F)cc1 | 0% | 100% | > 14.1 µg/mL | 0% | > 14.1 µg/mL

Row | IC50 [1] | IC50 (Plasmodium falciparum K1) | IC50 (Leishmania infantum) | Compound | % Inhibition (Schistosoma mansoni) | % Inhibition (Onchocerca ochengi [2]) | IC50 [3] | % Inhibition (Onchocerca ochengi [4]) | IC50 (Trypanosoma cruzi)
17 | > 12.5 µg/mL | > 12.5 µg/mL | > 12.5 µg/mL | CCOc1ccc(N2CC(CNS(=O)(=O)c3c(C)cc(C)cc3C)CC2=O)cc1 (stereo not drawn) | 0% | 100% | > 12.5 µg/mL | 0% | > 12.5 µg/mL
18 | > 13.3 µg/mL | > 13.3 µg/mL | > 13.3 µg/mL | CCOc1ccc(N2CC(CNS(=O)(=O)c3cccc(C(F)(F)F)c3)CC2=O)cc1 (stereo not drawn) | 0% | 100% | > 13.3 µg/mL | 0% | > 13.3 µg/mL
19 | > 11.5 µg/mL | > 11.5 µg/mL | > 11.5 µg/mL | O=C1CC(CNS(=O)(=O)c2ccccc2F)CN1c1ccc(Cl)cc1 (stereo not drawn) | 0% | 100% | > 11.5 µg/mL | 0% | > 11.5 µg/mL
20 | 4.25 µg/mL (≈ 9.83 µM) | > 13 µg/mL | > 13 µg/mL | O=C1CC(CNS(=O)(=O)c2ccccc2C(F)(F)F)CN1c1ccc(Cl)cc1 (stereo not drawn) | 0% | 100% | > 13 µg/mL | 0% | 4.11 µg/mL (≈ 9.49 µM)
21 | > 10.5 µg/mL | > 10.5 µg/mL | > 10.5 µg/mL | O=C(NCC1CC(=O)N(c2ccc(Cl)cc2)C1)NC1CCCCC1 (stereo not drawn) | 0% | 0% | > 10.5 µg/mL | 100% | > 10.5 µg/mL
22 | > 10.9 µg/mL | > 10.9 µg/mL | > 10.9 µg/mL | O=C(NCC1CC(=O)N(c2ccc(Cl)cc2)C1)Nc1ccccc1F (stereo not drawn) | 0% | 100% | > 10.9 µg/mL | 0% | > 10.9 µg/mL
23 | > 12.1 µg/mL | > 12.1 µg/mL | > 12.1 µg/mL | COc1ccc(CCNC(=O)NCC2CC(=O)N(c3ccc(Cl)cc3)C2)cc1 (stereo not drawn) | 0% | 100% | > 12.1 µg/mL | 75% | 6.28 µg/mL (≈ 15.6 µM)
24 | 3.89 µg/mL (≈ 9.95 µM) | > 11.7 µg/mL | > 11.7 µg/mL | CCCOc1nn(CCC)cc1C(=O)N1CCN(c2ccccc2Cl)CC1 | 0% | 100% | > 11.7 µg/mL | 0% | 3.06 µg/mL (≈ 7.83 µM)
25 | 4.85 µg/mL (≈ 12 µM) | 6.04 µg/mL (≈ 15 µM) | > 12.1 µg/mL | O=C(NCc1cccs1)c1cn(Cc2ccccc2)nc1OCc1ccccc1 | 0% | 100% | 2.72 µg/mL (≈ 6.74 µM) | 0% | 2.09 µg/mL (≈ 5.18 µM)
26 | 0.416 µg/mL (≈ 1.08 µM) | > 11.5 µg/mL | > 11.5 µg/mL | Cc1ccc(C)c(C(=O)Nc2ccc3c(c2)CCC(=O)N3Cc2ccccc2)c1 | 0% | 75% | > 11.5 µg/mL | 0% | > 11.5 µg/mL
27 | 3.89 µg/mL (≈ 9.71 µM) | 7.34 µg/mL (≈ 18.3 µM) | > 12 µg/mL | CC(C)CCN1C(=O)CCc2cc(NC(=O)COc3ccc(Cl)cc3)ccc21 | 0% | 100% | > 12 µg/mL | 0% | 3.45 µg/mL (≈ 8.61 µM)
28 | 3.5 µg/mL (≈ 8.42 µM) | > 12.5 µg/mL | > 12.5 µg/mL | CC(C)CCN1C(=O)CCc2cc(NC(=O)c3cccc(Br)c3)ccc21 | 0% | 100% | > 12.5 µg/mL | 0% | 3.35 µg/mL (≈ 8.08 µM)
29 | 3.56 µg/mL (≈ 9.83 µM) | > 10.9 µg/mL | > 10.9 µg/mL | CCCN1C(=O)CCc2cc(NS(=O)(=O)c3ccc(F)cc3)ccc21 | 0% | 100% | > 10.9 µg/mL | 0% | 10.9 µg/mL (≈ 30 µM)
30 | 10.2 µg/mL (≈ 23.4 µM) | > 13.1 µg/mL | > 13.1 µg/mL | COc1ccc(Cl)cc1S(=O)(=O)Nc1ccc2c(c1)CCC(=O)N2CCC(C)C | 0% | 100% | > 13.1 µg/mL | 0% | > 13.1 µg/mL
31 | 0.395 µg/mL (≈ 1.13 µM) | 8.47 µg/mL (≈ 24.2 µM) | > 10.5 µg/mL | CN(C)C(CNC(=O)c1ccc(-c2ccccc2)cc1)c1ccsc1 (stereo not drawn) | 0% | 0% | > 10.5 µg/mL | 0% | 3.32 µg/mL (≈ 9.49 µM)
